Experimental data from different studies.
Protocols differ between the studies behind these lines. pIC50: −log10 of the molar value.
Target: Acetylcholinesterase (ache, Electrophorus electricus, UniProt O42275)
Observed: enzyme activity
Mode: inhibitor
Method: Ellman

COc1ccc(OC)c(/C=C/C(=O)N2CCCC(NC(=O)OC(C)(C)C)C2)c1 (stereo not shown) — pIC50: 4.38
COc1cc(/C=C/C(=O)NC2CCN(Cc3ccccc3)CC2)ccc1OC(=O)N(C)C — pIC50: 5.28
O=C(O)C(/C=C/c1c(Cl)cccc1Cl)=N\Nc1nc(-c2ccc(Cl)cc2)cs1 — pIC50: 7.04
CCN(C)C(=O)Oc1ccc(CCC(=O)N2CCC(Cc3ccccc3)CC2)cc1 — pIC50: 5.21
Clc1ccc(Cn2cc(COc3ccc(-c4nnc(-c5ccccc5)o4)cc3)nn2)cc1 — pIC50: < 4.00
CCN(C)C(=O)Oc1ccc(CCC(=O)N2CCC(CCCc3ccccc3)CC2)cc1OC — pIC50: 4.82
O=[N+]([O-])c1ccc(-c2nnc(-c3ccc(OCc4cn(Cc5ccccc5)nn4)cc3)o2)cc1 — pIC50: < 4.00
CC(C)(C)OC(=O)NC1CCCN(C(=O)/C=C/c2ccc(Cl)cc2)C1 (stereo not shown) — pIC50: < 4.30
CCN(C)C(=O)Oc1ccc(/C=C/C(=O)NC2CCN(Cc3ccccc3)CC2)cc1 — pIC50: 5.74
Brc1ccc(Cn2cc(COc3ccc(-c4nnc(-c5ccccc5)o4)cc3)nn2)cc1 — pIC50: < 4.00
COc1ccc(/C=C/C(=O)N2CCCC(NC(=O)OC(C)(C)C)C2)cc1 (stereo not shown) — pIC50: < 4.30
O=C(O)C(/C=C/c1ccc(Cl)cc1)=N\Nc1nc(-c2ccccc2)cs1 — pIC50: 6.07
CN(C)C(=O)Oc1ccc(/C=C/C(=O)NC2CCN(Cc3ccccc3)CC2)cc1 — pIC50: 5.23
Cc1ccc(Cn2cc(COc3ccc(-c4nnc(-c5ccc(F)cc5)o4)cc3)nn2)cc1 — pIC50: < 4.00
COc1cc(CCC(=O)N2CCC(Cc3ccccc3)CC2)ccc1OC(=O)N1CCOCC1 — pIC50: 5.14
CC(C)(C)OC(=O)NC1CCCN(C(=O)C=Cc2ccccc2)C1 (stereo not shown) — pIC50: 4.40
CCN(CC)C(=O)Oc1ccc(/C=C/C(=O)NC2CCN(Cc3ccccc3)CC2)cc1 — pIC50: 5.35
O=[N+]([O-])c1ccc(-c2nnc(-c3ccc(OCc4cn(Cc5ccc(Br)cc5)nn4)cc3)o2)cc1 — pIC50: < 4.00
CCN(C)C(=O)Oc1ccc(CCC(=O)N2CCc3ccccc3C2)cc1 — pIC50: 5.08
CC(C)(C)OC(=O)NC1CCCN(C(=O)/C=C/c2ccccc2Br)C1 (stereo not shown) — pIC50: 4.33
Fc1ccc(-c2nnc(-c3ccc(OCc4cn(Cc5ccccc5)nn4)cc3)o2)cc1 — pIC50: < 4.00
CC(C)(C)OC(=O)NC1CCCN(C(=O)/C=C/c2ccccc2Cl)C1 (stereo not shown) — pIC50: 4.70
COc1ccc(-c2nnc(-c3ccc(OCc4cn(Cc5ccccc5)nn4)cc3)o2)cc1 — pIC50: < 4.00
CC(C)(C)OC(=O)NC1CCCN(C(=O)/C=C/c2ccc(Br)cc2)C1 (stereo not shown) — pIC50: < 4.30
Fc1ccc(-c2nnc(-c3ccc(OCc4cn(Cc5ccc(Br)cc5)nn4)cc3)o2)cc1 — pIC50: < 4.00
